# Reference: PubChem BioAssay
# The source made the active and inactive calls.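 The calls were made as follows, unless noted: active = visual image review flags a hit and inhibition of aggregation exceeds 20%; inconclusive = visual hit but inhibition at or below 20%; inactive = no hit on visual image review.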
# Tests used:
# [1] = inhibitors of TNFa-induced NFkB p65 translocation, primary screen, imaging, HUVEC, MLSMR starter and 10KST1 sets (AID 438;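 active = inhibition above 20% together with a positive visual image hit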;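 also: compound added about 3h40 before a 20 min TNFalpha stimulation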;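 as to inhibition: signal is the nuclear over cytoplasmic p65 intensity ratio per well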); details: HUVEC TNFa-induced p65 nuclear translocation; cell count: measured here: nuclei count (cytotoxicity indicator), at 2.08 µM; inhibition: at 2 µM, stronger effect = higher value, 0% TNFa-plus-vehicle, 100% no-TNFa wells
# [2] = inhibitors of mutant huntingtin aggregation, primary screen, imaging, exon1htt(103Q)mCFP cells, high-content imaging (AID 483); details: exon1htt(103Q)mCFP cell line, aggregate imaging, at 2 µM; inhibition of aggregation: stronger effect = higher value; nuclei count: measured here: cell count, toxicity;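 also: compound exposure lasted 3 days before fixation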;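 as to nuclei count: percent of the per-plate median nuclei count of sample wells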
# [3] = inhibitors of E-selectin induction by TNFa, primary screen, imaging, HUVEC, immunofluorescence, MLSMR starter and 10KST1 sets (AID 487;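 active = visually confirmed hit in the image check and inhibition above 20%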;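 as to inhibition: signal is fraction of cell area covered by stained E-selectin grains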;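 as to nuclei count: 100% = median nuclei count of all wells on the same plate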); details: HUVEC TNFalpha-induced E-selectin immunofluorescence imaging, at 2 µM; inhibition: stronger effect = higher value; nuclei count: measured here: cell number, toxicity
# [4] = target: Voltage-gated potassium channel subunit beta-2 (Rattus norvegicus) (UniProt P62483); experiment: KvBeta enzyme negative modulators, primary screen, biochemical, NADPH fluorescence (AID 622;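 active = fluorescence slope higher than the sample average by over 3 SD, cut at about -0.22 in these data, passing the limit was not always enough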;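 also: slope of raw intensity against log time taken from 70 to 1610 s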); details: recombinant KvBeta, 4-cyanobenzaldehyde reduction, at 10 µM, stronger effect = higher value
# [5] = target: Voltage-gated potassium channel subunit beta-2 (Rattus norvegicus) (UniProt P62483); experiment: KvBeta positive modulators, primary screen, biochemical, NADPH fluorescence (AID 623;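 active = NADPH fluorescence slope more negative than the mean of all samples by about 3 SD, 99.7% confidence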;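 also: fluorescence intensity change per second fitted from 20 to 320 s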); details: Recombinant KvBeta, NADPH fluorescence decrease slope, 10 min; at 10 µM; stronger effect = lower value
# [6] = target: Muscarinic acetylcholine receptor M4 (Homo sapiens) (UniProt P08173); experiment: compounds altering M4/GIRK thallium flux, either direction, primary screen, M4 allosteric agonist project, cell-based, HEK293 M4/GIRK, BTC-AM (AID 625;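 active = fluorescence slope after compound addition differing from the mean of all tested samples at 99.7% confidence, mostly higher but some lower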;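 also: thallium influx through GIRK channels coupled to M4 in HEK293 cells with BTC-AM dye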); details: at 10 µM, actives lie on both sides
# Outline: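 assay system = HEK293 cells with M4 receptor and GIRK channels | medium = pH 7.3 thallium assay buffer | doses = 10 µM final, single point | timing = cells overnight at 37 °C, BTC-AM loading 1 h, reads 2 min total | signal = BTC-AM fluorescence, 1 Hz kinetic reads | read-out = post-addition slope, 15–24 s, of baseline-normalized fluorescence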
# [7] = inhibitors of Sendai virus-induced IRF3 signaling, primary screen, TLR/RLR signaling modifier project, cell-based, Sendai virus stimulus, luciferase, 10K MLSCN set (AID 602276;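 active = inhibition at or above 50% at 10 µM; inactive = inhibition below 50%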;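 also: firefly luciferase from ISG56 promoter only with Renilla not read in this screen; 0% = Sendai virus plus DMSO and 100% = medium plus DMSO without virus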); details: HEK293 RL24 IRF3 luciferase reporter, at 10 µM, stronger effect = higher value
# [8] = inhibitors of poly I:C-induced TLR3 signaling, primary screen, cell-based, poly I:C stimulus, luciferase, 10K MLSCN set (AID 602277;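 active = inhibition of the reporter signal at or above 50%; inactive = inhibition below 50%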); details: HEK293-TLR3 RL24 IRF3 luciferase reporter, at 10 µM, stronger effect = higher value
# Sequence of Muscarinic acetylcholine receptor M4 (Homo sapiens) (P08173 whole entry, looked up): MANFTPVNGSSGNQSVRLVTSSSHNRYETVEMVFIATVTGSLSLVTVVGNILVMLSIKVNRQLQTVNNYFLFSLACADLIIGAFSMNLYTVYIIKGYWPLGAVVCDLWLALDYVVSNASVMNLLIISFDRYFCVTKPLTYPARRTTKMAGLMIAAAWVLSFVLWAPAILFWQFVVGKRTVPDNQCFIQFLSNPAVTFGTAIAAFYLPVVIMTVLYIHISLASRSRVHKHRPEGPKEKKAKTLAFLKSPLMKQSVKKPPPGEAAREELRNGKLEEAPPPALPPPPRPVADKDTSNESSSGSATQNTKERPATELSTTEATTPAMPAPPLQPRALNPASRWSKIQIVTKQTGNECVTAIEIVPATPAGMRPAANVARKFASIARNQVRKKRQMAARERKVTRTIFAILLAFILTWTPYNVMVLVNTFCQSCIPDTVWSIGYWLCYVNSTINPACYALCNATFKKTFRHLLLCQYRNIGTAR
# Sequence of Voltage-gated potassium channel subunit beta-2 (Rattus norvegicus) (P62483 whole entry, looked up): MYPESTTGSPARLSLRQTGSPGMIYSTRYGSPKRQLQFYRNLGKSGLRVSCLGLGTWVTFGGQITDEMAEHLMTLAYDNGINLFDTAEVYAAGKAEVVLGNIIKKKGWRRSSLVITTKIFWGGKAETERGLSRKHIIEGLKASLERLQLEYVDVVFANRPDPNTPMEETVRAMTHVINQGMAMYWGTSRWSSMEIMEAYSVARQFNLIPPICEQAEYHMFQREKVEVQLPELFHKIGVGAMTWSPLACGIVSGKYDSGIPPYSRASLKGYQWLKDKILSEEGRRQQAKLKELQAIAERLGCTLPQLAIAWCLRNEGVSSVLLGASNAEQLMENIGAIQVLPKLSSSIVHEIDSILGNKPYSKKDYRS
Structure (SMILES),cell count [1],inhibition [1],inhibition of aggregation [2],nuclei count [2] [%],inhibition [3],nuclei count [3] [%],fluorescence slope [4],NADPH fluorescence slope [5],fluorescence slope [6],inhibition [7],inhibition [8]
O=C(CSC1=NC(=O)C(Cc2ccccc2)C(=O)N1)NC1CCCCC1 (stereo not drawn),605,-9.8% (inactive),-13.9% (inactive),104,-11.4% (inactive),108,-0.558 (inactive),-6.8e-05 (inactive),0.0034 (inactive),-10.2% (inactive),-11.1% (inactive)
Cc1nc(C)c(C(=O)C2=C(O)C(=O)N(CCN3CCOCC3)C2c2cccnc2)s1 (stereo not drawn),256,-0.4% (inactive),22.5% (inactive),92.8,-7.1% (inactive),96.9,-0.557 (inactive),-0.000101 (inactive),0.0026 (inactive),17.2% (inactive),22.7% (inactive)
COc1ccc(C2NC(c3ccc(OC)c(OC)c3OC)C(C)C(=O)C2C)c(OC)c1OC (stereo not drawn),663,-16.3% (inactive),2.6% (inactive),141,-142% (inactive),104,-0.474 (inactive),-2.1e-05 (inactive),0.00551 (inactive),14.8% (inactive),25.4% (inactive)
O=C(NCCCN1CCCC1=O)c1cncc(Br)c1,394,-5.8% (inactive),14.1% (inactive),91.8,54.5% (active),72.7,-0.418 (inactive),-9.4e-05 (inactive),0.00605 (inactive),13.1% (inactive),24.3% (inactive)
O=C(O)CCCNS(=O)(=O)c1ccc(NCc2ccccc2)c(C(=O)O)c1,687,6.7% (inactive),2.8% (inactive),87.1,7% (inactive),91.1,-0.343 (inactive),-5e-05 (inactive),0.00502 (inactive),10.5% (inactive),10.3% (inactive)
Cc1ccc(-c2nnn(CC(=O)NC3CC4CCC3C4)n2)cc1 (stereo not drawn),239,-5% (inactive),15.8% (inactive),77.6,3.6% (inactive),102,-0.563 (inactive),-4.4e-05 (inactive),0.00799 (inactive),7.26% (inactive),-0.548% (inactive)
O=C(CSc1nnnn1-c1ccccc1)Nc1nsc(-c2ccc(Cl)cc2)n1,449,-4.1% (inactive),17.3% (inactive),95.1,59.2% (inactive),130,-0.561 (inactive),-3.3e-05 (inactive),0.00729 (inactive),15.4% (inactive),15.1% (inactive)
Cc1cc(C(=O)N2CCN(C(c3ccccc3)c3ccccc3)CC2)no1,303,-17.6% (inactive),32.7% (inactive),73.4,-17.5% (inactive),84.1,-0.433 (inactive),-5.3e-05 (inactive),0.00719 (inactive),14.8% (inactive),12.2% (inactive)
Cc1ccc(NS(=O)(=O)c2cn(C)cn2)cc1,491,-0.5% (inactive),7.8% (inactive),89.1,3.6% (inactive),107,-0.44 (inactive),-0.000336 (inactive),0.00531 (inactive),15.2% (inactive),17.6% (inactive)
CN1C(=O)C2(NCCc3c2[nH]c2ccccc32)c2ccccc21 (stereo not drawn),583,0.7% (inactive),-4.1% (inactive),99.3,-4.8% (inactive),90.7,-0.482 (inactive),-0.000314 (inactive),0.00214 (inactive),20% (inactive),34.7% (inactive)
Cc1ccccc1C(=O)N1CCC(C(=O)Nc2ccc(S(=O)(=O)N3CCCC3)cc2)CC1,186,6.1% (inactive),-11% (inactive),105,12.2% (inactive),97.5,-0.566 (inactive),-3.8e-05 (inactive),0.0067 (inactive),8.84% (inactive),16.9% (inactive)
COc1cccc(OC)c1C(=O)Nc1cccc(C(C)=O)c1,734,-11.6% (inactive),19.3% (inactive),95.5,15.5% (inactive),104,-0.53 (inactive),-1.1e-05 (inactive),0.00451 (inactive),12.1% (inactive),27.4% (inactive)
CCN(CC)S(=O)(=O)N1CCC(C(=O)NCC2COc3ccccc3O2)CC1 (stereo not drawn),616,17% (inactive),-12.4% (inactive),88.5,-27.8% (inactive),115,-0.494 (inactive),2.9e-05 (inactive),0.00755 (inactive),-4.12% (inactive),1.83% (inactive)
O=C(Cc1cccs1)Nc1ccccc1C(=O)O,365,2.6% (inactive),13.3% (inactive),99.5,-7.6% (inactive),113,-0.524 (inactive),-3.3e-05 (inactive),0.00502 (inactive),-8.52% (inactive),-27.9% (inactive)
O=C(CCn1c(=O)oc2ccccc21)NCCN1CCc2ccccc2C1,375,7.2% (inactive),5.1% (inactive),93.1,-315% (inactive),108,-0.451 (inactive),-2.5e-05 (inactive),0.00577 (inactive),15.7% (inactive),29.6% (inactive)
O=S(=O)(CCOc1ccccc1)c1nc2ccccc2[nH]1,332,-11.8% (inactive),-12.8% (inactive),99.9,-77.3% (inactive),106,-0.566 (inactive),-9e-05 (inactive),0.00411 (inactive),19.7% (inactive),13.7% (inactive)
CCN(CC)c1ccc(CNc2ccc(Br)cn2)cc1,388,-2.4% (inactive),-13.8% (inactive),101,-74.6% (inactive),122,-0.546 (inactive),-0.000144 (inactive),0.00212 (inactive),-41.1% (inactive),-92.7% (inactive)
COc1ccccc1C1c2c(oc3ccc(Cl)cc3c2=O)C(=O)N1c1cc(C)on1 (stereo not drawn),345,-5% (inactive),2.2% (inactive),103,-13.8% (inactive),112,-0.555 (inactive),2.1e-05 (inactive),0.0044 (inactive),24.8% (inactive),16.8% (inactive)
Cc1ccc(Cn2nnc3c(=O)n(CC(=O)NCC4CCCO4)cnc32)cc1 (stereo not drawn),792,-13.6% (inactive),-20.8% (inactive),102,-51.5% (inactive),98.4,-0.459 (inactive),-4.1e-05 (inactive),0.00672 (inactive),9.27% (inactive),18.9% (inactive)
COc1ccc(OC)c(NC(=O)c2cn(C)c(=O)c3cc(OC)c(OC)cc23)c1,782,-20.3% (inactive),1.3% (inactive),97.7,10.9% (inactive),119,-0.307 (inactive),-1.5e-05 (inactive),0.00686 (inactive),-16.7% (inactive),-26.6% (inactive)
CN(C)c1ccc(CNC2CC(C)(C)NC(C)(C)C2)cc1,334,2.4% (inactive),-12.5% (inactive),106,20.8% (inactive),91.1,-0.584 (inactive),-4.8e-05 (inactive),0.00412 (inactive),-0.582% (inactive),16.7% (inactive)
CC(C(=O)NCc1cccnc1)N1C(=O)c2ccccc2C1=O (stereo not drawn),783,5.5% (inactive),3.6% (inactive),105,-39.6% (inactive),132,-0.607 (inactive),1.7e-05 (inactive),0.00555 (inactive),-0.398% (inactive),10.3% (inactive)
Cc1cc2c(c(=O)n1CCc1ccccc1)C(C(C)C)C(C#N)=C(N)O2 (stereo not drawn),565,11.2% (inactive),-1.8% (inactive),106,-39% (inactive),123,-0.577 (inactive),-7.9e-05 (inactive),0.00377 (inactive),15.9% (inactive),25.8% (inactive)
Cc1ccc(Nc2nc(CSc3nnnn3C)cs2)cc1,549,-15.4% (inactive),3.7% (inactive),79.2,5.9% (inactive),109,-0.458 (inactive),-0.000383 (inactive),0.00561 (inactive),-54.9% (inactive),98.7% (active)
CCS(=O)(=O)N1CCC(C(=O)NC2CCCCC2)CC1,572,4.5% (inactive),7.8% (inactive),110,15.2% (inactive),118,-0.483 (inactive),-0.000241 (inactive),0.00287 (inactive),10% (inactive),16% (inactive)
Cc1ccnc(NC(=O)Nc2ccc(F)cc2)c1,478,8.1% (inactive),9.2% (inactive),98.7,-266% (inactive),126,-0.567 (inactive),-9.3e-06 (inactive),0.0057 (inactive),-59.1% (inactive),-110% (inactive)
CN(C)S(=O)(=O)n1cnc(-c2ccccc2)c1-c1ccccc1,382,2.8% (inactive),10.1% (inactive),100,-26.1% (inactive),107,-0.497 (inactive),-9.7e-06 (inactive),0.00475 (inactive),11.2% (inactive),20.5% (inactive)
COc1ccc(CN(C(=O)CNC(=O)c2ccco2)C(C(=O)NC2CCCC2)c2ccco2)cc1 (stereo not drawn),510,7.2% (inactive),3.1% (inactive),105,-62.9% (inactive),123,-0.592 (inactive),-1.6e-05 (inactive),0.00679 (inactive),-14.2% (inactive),-26.3% (inactive)
